# Bioassay records from PubChem.
# This is a sample that favours compounds with a hit; in the whole collection about 5.4% have one here.
# PLAP act: activates human placental alkaline phosphatase | P05187 | purified PLAP enzyme, luminescent substrate read-out; stronger effect = higher value | activation fold at 20 µM | 96,000 compounds, 1.2% hits; in the data active = activation fold above about 2
# Target sequence (P05187 whole entry, looked up): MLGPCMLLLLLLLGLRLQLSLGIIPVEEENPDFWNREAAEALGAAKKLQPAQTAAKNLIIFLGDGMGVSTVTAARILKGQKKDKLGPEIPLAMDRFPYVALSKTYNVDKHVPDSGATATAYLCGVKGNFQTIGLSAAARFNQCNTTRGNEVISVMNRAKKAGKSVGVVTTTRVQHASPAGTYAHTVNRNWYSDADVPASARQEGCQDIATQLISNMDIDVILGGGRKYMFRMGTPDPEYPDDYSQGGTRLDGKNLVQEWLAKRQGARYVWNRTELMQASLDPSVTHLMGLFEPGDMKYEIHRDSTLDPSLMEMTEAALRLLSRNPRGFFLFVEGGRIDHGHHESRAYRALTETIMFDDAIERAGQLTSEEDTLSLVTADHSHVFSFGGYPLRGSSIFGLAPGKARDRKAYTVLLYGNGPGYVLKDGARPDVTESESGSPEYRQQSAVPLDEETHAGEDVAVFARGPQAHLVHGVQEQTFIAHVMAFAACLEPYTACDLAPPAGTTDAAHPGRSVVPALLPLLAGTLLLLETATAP
# Ecoli tolC: growth inhibitors of E. coli BW25113 tolC mutant; OD615; growth inhibition, % at 10 µM (by protocol); 65,000 compounds, 2.2% hits;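 active = growth inhibition at or above a cutoff equal to the mean over every tested compound plus 3 SD, cut at about 60% in these data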;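 note: growth measured after 20 h incubation at 37 °C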
#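 signal = optical density read at 615 nm | test system = E. coli ΔtolC::kan strain BW25113 | timing = 20 h compound exposure of bacteria at 37 °C | buffer or medium = LB medium plus 50 µg/mL kanamycin | compound dosing = 10 µM final, single dose | evaluation = % inhibition of E. coli growth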
# HePTP inhibitor: human HePTP phosphatase inhibition; 110,000 compounds, 0.64% hits; AID 521; P35236; recombinant HePTP phosphatase activity, OD absorbance; inhibition, % at 20 µM; in the data active = inhibition above about 50%
# PostGolgi ctrl: growth of the yeast control strain, post-Golgi counter-screen; 98,000 compounds, 5% hits; AID 738; inhibition, % at 10 µM; efflux-deficient yeast background strain, growth absorbance A615, 16 h
# PostGolgi yeast: growth inhibition of a yeast mutant, post-Golgi transport screen. post-Golgi transport phenotypic cell assay. 98,000 compounds, 0.9% hits. inhibition, % at 10 µM;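 note: yeast cells grown in 1536-well plates; yeast grown about 18 h at 30C before absorbance read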
# Ecoli WT expand: E. coli BW25113 growth inhibition, expanded screen; growth inhibition, % at 100 µM; 98,000 compounds, 0.15% hits; AID 710; OD600 absorbance;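 active = growth inhibition above about 50% at one test dose, limit read from the data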;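 note: growth measured after 20 h incubation at 37 °C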
# Numbers stand for hits; 0 = inactive; - = no result given. Cut-off read from the data, not from the text of the source, unless noted: active = inhibition above about 30%; inactive = the rest.
SMILES,PLAP act,Ecoli tolC,HePTP inhibitor,PostGolgi ctrl,PostGolgi yeast,Ecoli WT expand
Nc1c(C(=O)OCc2ccccc2)c2nc3ccccc3nc2n1Cc1cccs1,0,-,-,0,0,0
CN1C(=O)NC(=O)/C(=C/c2ccc(I)o2)C1=O,-,-,0,-,-,-
CN1C(=O)CN=C(c2ccc(Cl)cc2)c2cc(Cl)ccc21,-,0,0,-,-,-
Cc1cccc(C(=O)Nc2ccc(Cl)cc2C(=O)c2ccccc2)c1,0,-,0,0,0,0
COCCNC(=O)c1c(N)n(Cc2ccco2)c2nc3ccccc3nc12,0,-,-,51,0,0
CC(C)(C)OC(=O)c1c(N)n(Cc2ccco2)c2nc3ccccc3nc12,2.1,0,-,0,0,0
COc1cc(OC)c(OC)cc1CN1CCNCC1,-,-,0,-,-,-
CCC1(CC)C(=O)NC(=O)N(C(=O)c2ccccc2Br)C1=O,-,-,0,-,-,-
Cc1nc2ccccc2c(=O)n1-c1ccccc1O,-,-,0,-,-,-
O=C1NC(=S)NC(=O)C1=Cc1ccc(-c2ccc(S(=O)(=O)Nc3nccs3)cc2)o1,-,-,100,-,-,-
CCNc1ccc(Br)cc1C(=O)c1ccccc1,-,-,0,-,-,-
CCCC(C)C1C(C#N)=C(N)Oc2c1c(=O)oc1ccccc21 (configuration not stated),0,0,0,36,0,0
COc1ccc(CN2CCN(Cc3ccc(SC)cc3)CC2)cc1,-,-,72,-,-,-
Cn1c2ccccc2c2c(C(=O)N3CCC4(CC3)OCCO4)cn(C3CCCC3)c(=O)c21,0,0,0,0,33,0
O=C1CN=C(c2ccccc2)c2ccccc2N1Cc1ccc(C(F)(F)F)cc1,0,-,-,42,0,0
CCN(CC)CCNCC(=O)Nc1ccc(Cl)cc1C(=O)c1ccccc1,2.6,-,-,0,0,0
Cc1sc2ncn(CC(=O)NCCCC(=O)N3CCC4(CC3)OCCO4)c(=O)c2c1C,0,-,-,36,0,0
O=C(Cn1ncc2c3ccccc3n(Cc3ccccc3F)c2c1=O)N1CCC2(CC1)OCCO2,0,0,0,0,55,0
O=[N+]([O-])c1ccc(CNCCc2ccc(F)cc2)cc1,-,-,0,-,-,-
Cc1nc2c(Cl)cc(Cl)cc2c(=O)n1-c1ccccc1F,-,-,0,-,-,-
COc1cc(C=C2C(=O)NC(=S)NC2=O)ccc1OCc1c(C)no[n+]1[O-],-,-,0,-,-,-
CCC(=O)N(Cc1ccc(OC)c(OC)c1)C1CC(C)N(C)CC1C (configuration not stated),-,-,0,-,-,-
CN1C(=O)NC(=O)/C(=C\c2ccc([N+](=O)[O-])o2)C1=O,-,-,97,-,-,-
O=[N+]([O-])c1ccc(N2CCNCC2)c2cccnc12,-,-,0,-,-,-
CCN1CCN(c2ncnc3ccc(Br)cc23)CC1,0,0,0,32,0,0
SMILES,PLAP act,Ecoli tolC,HePTP inhibitor,PostGolgi ctrl,PostGolgi yeast,Ecoli WT expand
CCC(=NCc1ccc2c(c1)OCO2)c1c(O)n(C2CCCCC2)c(=O)[nH]c1=O,0,75,0,67,0,0
COC(=O)c1ccc(-c2ccc(C=C3C(=O)NC(=S)NC3=O)o2)cc1,-,-,0,-,-,-
Cc1ccccc1-n1c(CN2C(=O)c3ccccc3C2=O)nc2ccccc2c1=O,-,-,0,-,-,-
CN(C)C1(c2nnnn2CCOC(=O)Nc2ccc(Cl)cc2)CCCCC1,0,100,0,0,0,0
CN1CCN(c2c(Cl)cccc2[N+](=O)[O-])CC1,-,-,0,-,-,-
CCC(=NCCO)c1c(O)n(C2CCCCC2)c(=O)[nH]c1=O,0,0,0,0,0,0
N=C(N)c1c(O)n(C2CCCCC2)c(=O)n(C2CCCCC2)c1=O,0,99,0,53,0,0
CN(C)C1(c2nnnn2-c2ccc(Cl)cc2)CCCCC1,0,0,0,0,0,0
O=C1NC(=O)C(=Cc2cccc(Cl)c2)C(=O)N1,-,-,0,-,-,-
Cc1cc(OCc2ccc(F)cc2)c2c3c(c(=O)oc2c1)CCCC3,-,-,0,-,-,-
CC(=O)c1ccc(NC(=O)C2C(C)(C)C2(C)C)cc1,-,-,0,-,-,-
Cc1ccc(NP(=O)(Oc2ccccc2F)Oc2ccccc2F)cc1,0,-,-,36,0,0
CCN(CCNc1ccc([N+](=O)[O-])c2cccnc12)S(=O)(=O)c1ccc(Cl)cc1,0,-,-,35,0,0
O=C(CN1C(=O)CN=C(c2ccccc2Cl)c2cc(Cl)ccc21)NCc1ccco1,0,0,0,31,0,0
CC(C)Oc1ccc(C2C(C#N)=C(N)Oc3c2c(=O)oc2ccccc32)cc1 (configuration not stated),0,-,-,0,0,0
O=C1NC(=O)C(=Cc2ccccc2OCc2ccccc2Cl)C(=O)N1,-,-,0,-,-,-
CN1C(=O)NC(=O)/C(=C\c2ccc(OCc3ccc(C(=O)O)cc3)c(Br)c2)C1=O,-,-,0,-,-,-
Fc1ccc(CCNCc2ccc(Cl)c(Cl)c2)cc1,0,-,-,0,0,67
Cc1ccc(-n2nc(C)c(C3C(C#N)=C(N)Oc4c3c(=O)oc3ccccc43)c2Cl)cc1 (configuration not stated),0,-,-,39,0,0
Cn1cccc1/C=C1/C(=O)NC(=S)N(c2ccc(Cl)cc2)C1=O,-,-,100,-,-,-
